# Tested on: SARS-CoV-2
# Test: Antiviral activity against pseudovirus SARS-CoV-2 spike protein infected in HEK-293T cells overexpressing ACE2 assessed as inhibition on pseudovirus infection incubated for 52 hrs by luminescence based microplate reader analysis
# Type: functional, organism-based
# Settings: Severe acute respiratory syndrome coronavirus 2, HEK-293T
# Method in brief: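 HEK-293T-ACE2h cells were pre-incubated with compound in DMEM for 2 h, then inoculated with luciferase-reporter spike pseudovirus plus 2-fold compound for about 2 h at 37 °C. The inoculum was replaced with fresh DMEM and cells were kept 48 h at 37 °C, then lysed. Luciferase luminescence was read, with virus-only cells set as 100%, and IC50 was computed.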
row,SMILES,IC50 [µM]
1,C=CCc1cc(CSc2nnc(-c3ccccc3Cl)o2)c(O)c(-c2ccc(O)c(CC=C)c2)c1,85.2
2,C=CCc1cc(-c2cc(CC=C)c3oc(SCc4nnc(-c5ccc(C)cc5)o4)nc3c2)c2oc(SCc3nnc(-c4ccc(C)cc4)o3)nc2c1,> 100
3,C=CCc1cc(-c2cc(CC=C)c3oc(SCc4nnc(-c5cccc(F)c5)o4)nc3c2)c2oc(SCc3nnc(-c4cccc(F)c4)o3)nc2c1,> 100
4,C=CCc1cc(-c2cc(CC=C)c3oc(SCc4nnc(-c5ccc(F)cc5)o4)nc3c2)c2oc(SCc3nnc(-c4ccc(F)cc4)o3)nc2c1,> 100
5,C=CCc1cc(-c2cc(CC=C)c3oc(SCc4nnc(-c5ccc(Br)cc5)o4)nc3c2)c2oc(SCc3nnc(-c4ccc(Br)cc4)o3)nc2c1,> 100
6,C=CCc1cc(-c2cc(CC=C)c3oc(SCc4nnc(-c5cccc(Cl)c5)o4)nc3c2)c2oc(SCc3nnc(-c4cccc(Cl)c4)o3)nc2c1,> 100
7,C=CCc1cc(CSc2nnc(-c3cccnc3)o2)c(O)c(-c2ccc(O)c(CC=C)c2)c1,45.6
8,C=CCc1cc(CSc2nnc(-c3ccccc3C)o2)c(O)c(-c2ccc(O)c(CC=C)c2)c1,> 100
9,C=CCc1cc(-c2cc(CC=C)c3oc(SCc4nnc(-c5cccc(C)c5)o4)nc3c2)c2oc(SCc3nnc(-c4cccc(C)c4)o3)nc2c1,> 100
10,C=CCc1cc(CSc2nnc(-c3ccccc3F)o2)c(O)c(-c2ccc(O)c(CC=C)c2)c1,> 100
11,C=CCc1cc(-c2cc(CC=C)c3oc(SCc4nnc(-c5ccccc5F)o4)nc3c2)c2oc(SCc3nnc(-c4ccccc4F)o3)nc2c1,> 100
12,C=CCc1cc(-c2cc(CC=C)c3oc(SCc4nnc(-c5cccc(Br)c5)o4)nc3c2)c2oc(SCc3nnc(-c4cccc(Br)c4)o3)nc2c1,> 100
13,C=CCc1cc(-c2cc(CC=C)c3oc(SCc4nnc(-c5ccccc5Cl)o4)nc3c2)c2oc(SCc3nnc(-c4ccccc4Cl)o3)nc2c1,84.4
14,C=CCc1ccc(O)c(-c2ccc(O)c(CC=C)c2)c1 [HONOKIOL],> 50
15,C=CCc1cc(-c2cc(CC=C)c3oc(SCc4nnc(-c5ccccc5C)o4)nc3c2)c2oc(SCc3nnc(-c4ccccc4C)o3)nc2c1,> 100
16,C=CCc1cc(-c2cc(CC=C)c3oc(SCc4nnc(-c5ccccc5)o4)nc3c2)c2oc(SCc3nnc(-c4ccccc4)o3)nc2c1,> 100
17,C=CCc1cc(CSc2nnc(-c3ccccc3)o2)c(O)c(-c2ccc(O)c(CC=C)c2)c1,17
18,C=CCc1cc(-c2cc(CC=C)c3oc(SCc4nnc(-c5ccc(OC)cc5)o4)nc3c2)c2oc(SCc3nnc(-c4ccc(OC)cc4)o3)nc2c1,> 100
19,C=CCc1cc(-c2cc(CC=C)c3oc(SCc4nnc(-c5ccccc5OC)o4)nc3c2)c2oc(SCc3nnc(-c4ccccc4OC)o3)nc2c1,> 100
20,C=CCc1cc(-c2cc(CC=C)c3oc(SCc4nnc(-c5cccc(OC)c5)o4)nc3c2)c2oc(SCc3nnc(-c4cccc(OC)c4)o3)nc2c1,> 100
21,C=CCc1cc(-c2cc(CC=C)c3oc(SCc4nnc(-c5ccccc5Br)o4)nc3c2)c2oc(SCc3nnc(-c4ccccc4Br)o3)nc2c1,> 100
22,C=CCc1cc(-c2cc(CC=C)c3oc(SCc4nnc(-c5ccc(Cl)cc5)o4)nc3c2)c2oc(SCc3nnc(-c4ccc(Cl)cc4)o3)nc2c1,> 100

# Reference: ChEMBL document CHEMBL5126577, “Discovery of honokiol thioethers containing 1,3,4-oxadiazole moieties as potential α-glucosidase and SARS-CoV-2 entry inhibitors” (Bioorg Med Chem, 2022)
